Measured values published in ChEMBL document CHEMBL1140574, “Design, synthesis, and antimalarial activity of structural chimeras of thiosemicarbazone and ferroquine analogues” (Bioorg Med Chem Lett, 2007).
Calls of active or inactive are those of the source. The rule behind the calls is not given here.

Assays:
Falcipain 2 = target: T1, Falcipain 2 (Plasmodium falciparum, UniProt Q9N6S8); assay: Inhibition of Plasmodium falciparum W2 recombinant falcipain-2 activity
T1 sequence (Q9N6S8 whole entry): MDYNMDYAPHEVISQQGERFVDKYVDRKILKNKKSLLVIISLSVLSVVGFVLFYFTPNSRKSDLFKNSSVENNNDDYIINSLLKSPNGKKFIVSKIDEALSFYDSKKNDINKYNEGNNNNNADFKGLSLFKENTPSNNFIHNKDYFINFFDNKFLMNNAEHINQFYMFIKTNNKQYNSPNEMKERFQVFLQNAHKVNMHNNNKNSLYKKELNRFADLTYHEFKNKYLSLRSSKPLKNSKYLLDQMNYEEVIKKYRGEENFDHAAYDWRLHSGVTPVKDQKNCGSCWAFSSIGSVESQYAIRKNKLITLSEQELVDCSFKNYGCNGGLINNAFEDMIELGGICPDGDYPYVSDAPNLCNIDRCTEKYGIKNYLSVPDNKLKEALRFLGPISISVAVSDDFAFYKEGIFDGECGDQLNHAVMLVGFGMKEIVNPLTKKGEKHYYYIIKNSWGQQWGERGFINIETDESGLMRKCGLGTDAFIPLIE

Plasmodium falciparum [1] = assay: Antimalarial activity against chloroquine-sensitive Plasmodium falciparum 3D7; type: functional, organism-based
In short: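 Parasites kept in RPMI 1640 with 10% human serum, 25 mM Hepes, 25 mM NaHCO3, in A-positive human erythrocytes at 37 °C (10% O2, 5% CO2, 85% N2, 95% humidity). Twofold serial dilutions, final 0.01 to 200 µM, in 1% DMSO/RPMI; 42 h incubation. [3H]hypoxanthine uptake measured by scintillation after freeze-thaw lysis and filter harvest; IC50 by nonlinear regression of log-dose/response curves.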

Plasmodium falciparum [2] = assay: Antimalarial activity against chloroquine-resistant Plasmodium falciparum Bre1; type: functional, organism-based
In short: (§1)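 Parasites cultured in A-positive human erythrocytes in RPMI 1640 with 10% human serum, 25 mM Hepes, 25 mM NaHCO3, 37 °C, 10% O2/5% CO2/85% N2. Compounds dissolved in DMSO 1% in RPMI, twofold serial dilutions, final […]; 42 h incubation; [3H]hypoxanthine uptake read by scintillation after freeze-thaw lysis; IC50 by nonlinear regression of log-dose/response curves.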

Plasmodium falciparum [3] = assay: Antimalarial activity against chloroquine-resistant Plasmodium falciparum FCR3; type: functional, organism-based; in short: as §1
Plasmodium falciparum [4] = assay: Antimalarial activity against chloroquine-resistant Plasmodium falciparum W2; type: functional, organism-based; in short: as §1
Plasmodium falciparum [5] = assay: Antimalarial activity against Plasmodium falciparum W2 as food vacuole abnormality; type: functional, organism-based

SMILES | IC50 (Falcipain 2) [µM] | IC90 (Plasmodium falciparum [1]) [µM] | IC90 (Plasmodium falciparum [2]) [µM] | IC90 (Plasmodium falciparum [3]) [µM] | IC90 (Plasmodium falciparum [4]) [µM] | Activity (Plasmodium falciparum [5])
C/C(=N\NC(=S)NCCCNc1ccnc2cc(Cl)ccc12)c1ccc(Br)cc1 | > 20 | 25.8 |  |  |  | 
C/C(=N\NC(=S)NCCCNc1ccnc2cc(Cl)ccc12)c1ccc(Cl)c(Cl)c1 | > 20 | 1.4 |  |  |  | 
C/C(=N\NC(=S)NCCNc1ccnc2cc(Cl)ccc12)c1ccc(Br)cc1 | 12.9 | 26.3 |  |  |  | 
CCN(CC)CCCC(C)Nc1ccnc2cc(Cl)ccc12 (stereo not drawn) [CHLOROQUINE] |  | 0.0417 | 0.722 | 1.18 | 0.992 | 
C/C(=N\NC(=S)NCCNc1ccnc2cc(Cl)ccc12)c1ccc(Cl)c(Cl)c1 | 4.42 | 2.4 |  |  |  | Active
